Reference: PubChem BioAssay AID504789 (Broad Institute, 2011)
Results filed as inconclusive are left out. The source made the active and inactive calls.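 Rule for the calls: active = compound whose fitted half-maximal dose lies within ten times its top tested dose in every test run, killing cells; inconclusive = test runs disagree, or a run gives an unclear call; inactive = every test run inactive.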

Test system: not listed separately
Test: HMLE_sh_eGFP viability loss – cell-based, luminescence, dry powder, set 7, counter-screen for breast cancer stem cell project, dose response (AID 504789)
Conditions: HMLE_sh_eGFP viability, CellTiter-Glo luminescence, 72 h; at 19.5 µM (top of the series)
In short: (§1)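 Test system: HMLE_sh_eGFP control cells; buffer or medium: medium without serum; schedule: compound exposure approximately 70–74 h at 37 °C; technique: CellTiter-Glo ATP luminescence; control set: DMSO neutral control and 160 µM puromycin positive control, every plate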

| SMILES | activity change, negative = cytotoxicity |
| --- | --- |
| CC(C)c1ccc(/C=C/C(=O)N2CC(F)(F)C2)cc1 | 11.1% (inactive) |
| Cc1csc(NC(=O)c2ccc(COc3cccnc3)o2)n1 | 17.4% (inactive) |
| O=C(c1ccc(COc2ccccc2)o1)n1ccc(-c2ccc[nH]2)n1 | 10.5% (inactive) |
| O=C(COc1ccc(Cl)cc1Cl)NC1=NCCS1 | -6.79% (inactive) |
| CC(C)c1ccc(/C=C\C(=O)NC2=NCCS2)cc1 | -12.1% (inactive) |
| Cc1csc(NC(=O)c2ccc(COc3ncccc3F)o2)n1 | -4.8% (inactive) |
| O=C(COc1c(Cl)cc(Cl)cc1Cl)N/N=C/c1ccc[nH]1 | 17.5% (inactive) |
| O=C(c1ccc(COc2ccccc2)o1)N1CC(F)(F)C1 | 13.3% (inactive) |
| Cc1cccc(/C=C/C(=O)NC2=NCCS2)c1 | 23.8% (inactive) |
| COc1cc(OC(C)C)ccc1/C=C/C(=O)NC1=NCCS1 | 25% (inactive) |
| COc1cc(C(C)C)ccc1/C=C/C(=O)NC1=NCCS1 | 10.3% (inactive) |
| CC(C)c1ccc(C#CC(=O)NC2=NCCS2)cc1 | 6.05% (inactive) |
| Cc1csc(NC(=O)c2cccc(CNc3ccccn3)c2)n1 | -7.38% (inactive) |
| O=C(COc1ccc(Cl)cc1Cl)n1ccc(-c2ccc[nH]2)n1 | 27.2% (inactive) |
| N#Cc1cccc(/C=C/C(=O)NC2=NCCS2)c1 | -7.41% (inactive) |
| Cc1csc(NC(=O)c2ccc(CNc3ncccc3F)o2)n1 | 3.58% (inactive) |
| O=C(O)COc1ccc(Cl)cc1Cl | -6.56% (inactive) |
| CN(C)C(=N)N=C(N)N | 15.9% (inactive) |
| O=C(COc1ccc(Cl)cc1Cl)N/N=C/c1ccccc1 | 11.1% (inactive) |
| N#Cc1ccccc1/C=C/C(=O)NC1=NCCS1 | 5.88% (inactive) |
| Cc1ccnc(NCc2ccc(C(=O)Nc3nc(C)cs3)o2)c1 | -1.56% (inactive) |
| CCc1ccc(/C=C/C(=O)NC2=NCCS2)cn1 | -2.79% (inactive) |
| O=C(COc1ccc(Cl)cc1Cl)Nc1nccs1 | 0.602% (inactive) |

Test system: HMLE_sh_eGFP viability, CellTiter-Glo luminescence, 72 h
Test: as above
Conditions: not given
In short: as §1

| SMILES | AC50 |
| --- | --- |
| Cc1csc(NC(=O)c2cccc(COc3cccc(F)c3)c2)n1 | 2.2 µM |
| Cc1csc(NC(=O)c2ccc(COc3cccc(OC(F)(F)F)c3)o2)n1 | 3.01 µM |
| Cc1csc(NC(=O)c2cccc(COc3cccc(Cl)c3)c2)n1 | 3.87 µM |
| Cc1csc(NC(=O)c2cccc(COc3ccccc3F)c2)n1 | 12.4 µM |
| Cc1cccc(OCc2cccc(C(=O)Nc3nc(C)cs3)c2)c1 | 11.9 µM |
| COc1cccc2c1C(=O)c1c(O)c3c(c(O)c1C2=O)C[C@@](O)(C(=O)CO)C[C@@H]3OC1C[C@H](N)[C@H](O)[C@H](C)O1 (some centres not stated) | 0.068 µM |
| CC(C)c1ccc(/C=C/C(=O)n2ccc(-c3ccc[nH]3)n2)cc1 | 10.7 µM |
| Cc1cccc(NCc2ccc(C(=O)Nc3nc(C)cs3)o2)n1 | 21.9 µM |
| Cc1cccc(NCc2cccc(C(=O)Nc3nc(C)cs3)c2)n1 | 25 µM |
